Columns and labels:
[1] = system: Radical scavenging activity; assay: Antioxidant activity assessed as inhibition DPPH radical production after 15 mins by spectrophotometric analysis; assay type: functional
Method in brief: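 Compounds at 1–50 in methanol were mixed with an equal volume of methanolic DPPH. Absorbance was compared with a control of DPPH plus methanol without compound, and results are given as percent radical scavenging.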

[2] = biological target: T1, Xanthine dehydrogenase/oxidase (Rattus norvegicus, UniProt P22985); assay: Inhibition of Wistar albino rat xanthine oxidase isolated from liver using xanthine as substrate incubated for 15 mins prior to substrate addition by spectrophotometric analysis
T1 sequence (P22985 whole entry, the tested form may be a part): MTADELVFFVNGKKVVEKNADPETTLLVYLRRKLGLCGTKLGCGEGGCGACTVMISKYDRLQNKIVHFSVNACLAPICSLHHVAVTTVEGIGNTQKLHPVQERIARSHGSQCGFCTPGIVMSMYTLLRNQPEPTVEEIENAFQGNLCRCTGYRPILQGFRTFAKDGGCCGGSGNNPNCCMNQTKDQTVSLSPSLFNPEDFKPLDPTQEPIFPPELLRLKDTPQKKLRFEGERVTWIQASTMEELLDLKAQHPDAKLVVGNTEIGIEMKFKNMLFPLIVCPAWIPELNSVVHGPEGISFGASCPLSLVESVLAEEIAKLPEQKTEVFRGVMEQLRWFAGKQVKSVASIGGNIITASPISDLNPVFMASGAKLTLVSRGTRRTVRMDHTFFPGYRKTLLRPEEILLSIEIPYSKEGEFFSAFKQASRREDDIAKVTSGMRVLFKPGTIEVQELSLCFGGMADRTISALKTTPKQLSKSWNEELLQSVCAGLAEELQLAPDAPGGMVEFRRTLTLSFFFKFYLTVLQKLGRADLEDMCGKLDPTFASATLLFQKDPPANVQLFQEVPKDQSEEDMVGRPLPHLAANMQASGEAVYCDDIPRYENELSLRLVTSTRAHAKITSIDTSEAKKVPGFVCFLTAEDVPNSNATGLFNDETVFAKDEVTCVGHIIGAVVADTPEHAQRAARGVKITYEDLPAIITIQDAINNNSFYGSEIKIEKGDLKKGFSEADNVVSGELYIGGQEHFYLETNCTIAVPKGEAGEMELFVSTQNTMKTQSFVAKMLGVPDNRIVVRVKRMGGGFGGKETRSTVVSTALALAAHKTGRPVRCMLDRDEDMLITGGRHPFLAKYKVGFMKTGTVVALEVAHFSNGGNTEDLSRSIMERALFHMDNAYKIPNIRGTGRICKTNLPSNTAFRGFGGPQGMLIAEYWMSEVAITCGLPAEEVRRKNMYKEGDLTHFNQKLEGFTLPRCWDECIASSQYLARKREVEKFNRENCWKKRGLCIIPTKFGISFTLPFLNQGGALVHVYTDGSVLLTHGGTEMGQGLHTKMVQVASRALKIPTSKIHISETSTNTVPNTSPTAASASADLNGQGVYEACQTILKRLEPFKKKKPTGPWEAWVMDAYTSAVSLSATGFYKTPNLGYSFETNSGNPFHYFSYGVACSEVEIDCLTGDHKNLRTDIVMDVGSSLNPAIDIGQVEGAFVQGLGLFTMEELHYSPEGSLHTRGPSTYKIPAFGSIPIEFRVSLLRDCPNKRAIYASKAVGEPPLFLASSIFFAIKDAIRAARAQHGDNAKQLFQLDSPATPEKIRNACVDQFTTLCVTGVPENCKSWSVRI
Method in brief: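 Xanthine oxidase was prepared from perfused Wistar albino rat liver. The liver was homogenized in ice-cold 0.05 M phosphate (pH 7.8) with 0.1 mM EDTA and spun at 10,000g. The supernatant was precipitated with 60% ammonium sulfate, dialyzed against phosphate pH 6.8, and protein measured by Lowry. Enzyme was preincubated with compound in DMSO in phosphate pH 7.4 at room temperature for 15 min. Uric acid was read at 295 nm; inhibition was relative to DMSO-only control, and IC50 came from linear regression.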

[3] = biological target: T1, Xanthine dehydrogenase/oxidase; assay: Competitive inhibition of Wistar albino rat xanthine oxidase isolated from liver using xanthine as substrate by Lineweaver-Burk plot analysis
Method in brief: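 Inhibition type was assessed with the rat liver XO preparation by varying xanthine substrate across 1–5 and analysing by Lineweaver–Burk plot.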

SMILES | IC50 [1] | IC50 [2] | inhibition (INH) [3]
CCCCc1nc(Cl)c(C2CC(c3cc(Cl)sc3SCc3ccccc3)=NN2c2nc(-c3ccc(Cl)cc3)cs2)[nH]1 (configuration not stated) | 21.8 µM | 20 µM | –
Clc1ccc(-c2csc(N3N=C(c4cc(Cl)sc4SCc4ccccc4)CC3c3ccc(Cl)cc3)n2)cc1 (configuration not stated) | 41.5 µM | 32 µM | –
O=C1O[C@H]([C@@H](O)CO)C(O)=C1O [ASCORBIC ACID] | 11.5 µM | – | –
Clc1ccc(-c2csc(N3N=C(c4cc(Cl)sc4Cl)CC3c3ccc(Cl)cc3)n2)cc1 (configuration not stated) | 44.8 µM | 36 µM | –
CN(C)c1ccc(C2CC(c3cc(Cl)sc3SCc3ccccc3)=NN2c2nc(-c3ccc(Cl)cc3)cs2)cc1 (configuration not stated) | 15.6 µM | 6.2 µM | Active
NS(=O)(=O)c1sc(Cl)cc1C1=NN(c2nc(-c3ccc(Cl)cc3)cs2)C(c2ccc(F)cc2)C1 (configuration not stated) | > 50 µM | > 50 µM | –
Oc1ncnc2[nH]ncc12 [ALLOPURINOL] | – | 6 µM | –
CCCCc1nc(Cl)c(C2CC(c3cc(Cl)sc3S(N)(=O)=O)=NN2c2nc(-c3ccc(Cl)cc3)cs2)[nH]1 (configuration not stated) | 29.3 µM | 23.9 µM | –
Fc1ccc(C2CC(c3cc(Cl)sc3SCc3ccccc3)=NN2c2nc(-c3ccc(Cl)cc3)cs2)cc1 (configuration not stated) | > 50 µM | > 50 µM | –
NS(=O)(=O)c1sc(Cl)cc1C1=NN(c2nc(-c3ccc(Cl)cc3)cs2)C(c2ccc(Cl)cc2)C1 (configuration not stated) | 43 µM | 34.2 µM | –
CN(C)c1ccc(C2CC(c3cc(Cl)sc3S(N)(=O)=O)=NN2c2nc(-c3ccc(Cl)cc3)cs2)cc1 (configuration not stated) | 19.3 µM | 8.3 µM | –
CN(C)c1ccc(C2CC(c3cc(Cl)sc3Cl)=NN2c2nc(-c3ccc(Cl)cc3)cs2)cc1 (configuration not stated) | 21.1 µM | 9.4 µM | –
CCCCc1nc(Cl)c(C2CC(c3cc(Cl)sc3Cl)=NN2c2nc(-c3ccc(Cl)cc3)cs2)[nH]1 (configuration not stated) | 31.5 µM | 26 µM | –
Fc1ccc(C2CC(c3cc(Cl)sc3Cl)=NN2c2nc(-c3ccc(Cl)cc3)cs2)cc1 (configuration not stated) | > 50 µM | > 50 µM | –
